Active and inactive are the calls of the source. The rule behind the calls is not given here. Where a SMILES comes first, the peptide text is derived from it.

This passage reports Activity and inhibition results from ChEMBL document CHEMBL4043099, “Synthesis and biological activity of cyclolinopeptide A analogues modified with γ4-bis(homo-phenylalanine)” (Bioorg Med Chem, 2017).

Series [1] deals with PBMC. The series can be described thus: Immunosuppressive activity in human PBMC assessed as inhibition of PHA-induced proliferation after 4 days by MTT assay. It counts as functional, cell-based. The gist of the method:
(§1)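 PBMC (2×10^5 cells/well) in supplemented RPMI-1640, stimulated with 5 µg/mL PHA, with peptide at 1, 10 or 100 µg/mL. DMSO dilutions as control; no-PHA wells as baseline. Proliferation read by MTT after 4 days of incubation. Data given as mean OD of quadruplicate wells ± SE.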
In general terms: Formazan colour is commonly taken as a measure of viable cells.

The subject of series [2] is PBMC. Nature of the series: Anti-inflammatory activity in human PBMC assessed as inhibition of LPS-induced TNFalpha production at 10 ug/ml after overnight incubation by immunoassay. It counts as functional. The method, boiled down: (§2)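 Diluted venous blood from a single donor (10× in RPMI-1640), 1 mL cultures, stimulated with 1 µg/mL LPS from E. coli O:111:B4. Peptides added at 1 and 10 µg/mL from DMSO stock (5 mg/200 µL) diluted in RPMI-1640. DMSO dilutions served as 100% controls. Overnight incubation, then supernatants frozen at -20 C and TNF-α measured by ELISA.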

Series [3] relates to PBMC. The series can be described thus: Anti-inflammatory activity in human PBMC assessed as inhibition of LPS-induced TNFalpha production at 1 to 10 ug/ml after overnight incubation by immunoassay. It counts as functional, cell-based. The method, boiled down: as §2
Series [4] deals with PBMC. The series can be described thus: Immunosuppressive activity in human PBMC assessed as inhibition of PHA-induced cell proliferation at 10 ug/ml after 4 days by MTT assay. It counts as functional, cell-based. The gist of the method:
as §1

The test system of series [5] is PBMC. Nature of the series: Cytotoxicity against human PBMC assessed as reduction in cell viability at 100 ug/ml after 24 hrs by MTT assay. It counts as cell-based. The gist of the method:
(§3)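 Single-donor PBMC isolated on LSM, resuspended in RPMI-1640 with 10% FCS, L-glutamine, pyruvate, 2-mercaptoethanol and antibiotics. Cells plated at 3×10^5 per well and cultured 24 h with peptide at 1, 10 or 100 µg/mL. Survival read by MTT and expressed as % viable cells versus matched DMSO controls.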

The test system of series [6] is PBMC. Nature of the series: Immunosuppressive activity in human PBMC assessed as inhibition of PHA-induced cell proliferation at 1 to 100 ug/ml after 4 days by MTT assay. It counts as functional, cell-based. The gist of the method: as §1
Series [7] relates to PBMC. The series can be described thus: Cytotoxicity against human PBMC assessed as reduction in cell viability at 1 to 100 ug/ml after 24 hrs by MTT assay. It counts as cell-based. The method, boiled down: as §3
The subject of a further series is HT-29. The series can be described thus: Cytotoxicity against human HT-29 cells at 12 ug/ml. It counts as functional, cell-based.
The test system of the next series is A-431. The series can be described thus: Cytotoxicity against human A431 cells at 6 ug/ml. It counts as functional, cell-based.

By inhibition is commonly meant the change of the read-out against control, counted positive when it falls. For `CC[C@H](C)[C@@H]1NC(=O)[C@H](CC(C)C)NC(=O)CC[C@H](Cc2ccccc2)NC(=O)CC[C@H](Cc2ccccc2)NC(=O)[C@@H]2CCCN2C(=O)[C@@H]2CCCN2C(=O)[C@H](C(C)C)NC(=O)[C@H](CC(C)C)NC(=O)[C@H]([C@@H](C)CC)NC1=O`, in the series with PBMC [1], the Activity result was “Dose-dependent effect”. The inhibition result with PBMC [2] and in the series with PBMC [3] was “Active” in each case. For the same molecule, the result in the series on PBMC [4] was Active.
On to `CC[C@H](C)[C@@H]1NC(=O)[C@H](CC(C)C)NC(=O)CC[C@@H](Cc2ccccc2)NC(=O)CC[C@@H](Cc2ccccc2)NC(=O)[C@@H]2CCCN2C(=O)[C@@H]2CCCN2C(=O)[C@H](C(C)C)NC(=O)[C@H](CC(C)C)NC(=O)[C@H]([C@@H](C)CC)NC1=O`, for which the Activity entry with PBMC [5] was “Toxic”; in the series on PBMC [1], “Dose-dependent effect”. The inhibition entry in the series with PBMC [2] is “Active”. Also, in the series on PBMC [4], the outcome was Active.
With `CC[C@H](C)[C@H](N)C(=O)N[C@H](C(=O)N[C@@H](CC(C)C)C(=O)N[C@H](C(=O)N1CCC[C@H]1C(=O)N1CCC[C@H]1C(=O)N[C@H](CCC(=O)N[C@H](CCC(=O)N[C@@H](CC(C)C)C(=O)O)Cc1ccccc1)Cc1ccccc1)C(C)C)[C@@H](C)CC`, the result in the series on PBMC [6] was inactive. In the series on PBMC [7], the Activity result was “Non-Toxic”. Also, the inhibition at 10 µg/mL in the series on PBMC [2] was 45%.
In the case of `CC[C@H](C)[C@@H]1NC(=O)[C@H](CC(C)C)NC(=O)CC[C@H](Cc2ccccc2)NC(=O)CC[C@@H](Cc2ccccc2)NC(=O)[C@@H]2CCCN2C(=O)[C@@H]2CCCN2C(=O)[C@H](C(C)C)NC(=O)[C@H](CC(C)C)NC(=O)[C@H]([C@@H](C)CC)NC1=O`, the Activity result with PBMC [1] was “Dose-dependent effect”. Also, in the series on PBMC [2], the inhibition entry is “Active”. Also, the result with PBMC [4] was Active.
As to `CC[C@H](C)[C@H](N)C(=O)N[C@H](C(=O)N[C@@H](CC(C)C)C(=O)N[C@H](C(=O)N1CCC[C@H]1C(=O)N1CCC[C@H]1C(=O)N[C@@H](CCC(=O)N[C@@H](CCC(=O)N[C@@H](CC(C)C)C(=O)O)Cc1ccccc1)Cc1ccccc1)C(C)C)[C@@H](C)CC`, the result in the series with PBMC [6] was inactive. Also, the Activity entry in the series with PBMC [7] was “Non-Toxic”. Also, the inhibition at 10 µg/mL in the series with PBMC [2] amounted to 45%.
On to `CC[C@H](C)[C@H](N)C(=O)N[C@H](C(=O)N[C@@H](CC(C)C)C(=O)N[C@H](C(=O)N1CCC[C@H]1C(=O)N1CCC[C@H]1C(=O)N[C@@H](Cc1ccccc1)C(=O)N[C@H](CCC(=O)N[C@@H](CC(C)C)C(=O)O)Cc1ccccc1)C(C)C)[C@@H](C)CC`, for which the outcome in the series on PBMC [6] was inactive. Moreover, the Activity entry in the series with PBMC [7] was “Non-Toxic”. Moreover, in the series on PBMC [2], the inhibition at 10 µg/mL stood at 45%.
`CC[C@H](C)[C@@H]1NC(=O)[C@H](CC(C)C)NC(=O)[C@H](Cc2ccccc2)NC(=O)CC[C@@H](Cc2ccccc2)NC(=O)[C@@H]2CCCN2C(=O)[C@@H]2CCCN2C(=O)[C@H](C(C)C)NC(=O)[C@H](CC(C)C)NC(=O)[C@H]([C@@H](C)CC)NC1=O`: the Activity result in the series with PBMC [5] was “Toxic”; in the series with PBMC [1], “Dose-dependent effect”. Moreover, the inhibition result in the series with PBMC [2] is “Active”. For the same molecule, the result in the series with PBMC [4] was Active.
On to `CC[C@H](C)[C@H](N)C(=O)N[C@H](C(=O)N[C@@H](CC(C)C)C(=O)N[C@H](C(=O)N1CCC[C@H]1C(=O)N1CCC[C@H]1C(=O)N[C@@H](CCC(=O)N[C@@H](Cc1ccccc1)C(=O)N[C@@H](CC(C)C)C(=O)O)Cc1ccccc1)C(C)C)[C@@H](C)CC`, for which the result with PBMC [6] was inactive. Besides, in the series on PBMC [7], the Activity entry is reported as “Non-Toxic”. Besides, the inhibition result in the series on PBMC [2] is “inactive”.
Take `CC[C@H](C)[C@@H]1NC(=O)[C@H](CC(C)C)NC(=O)CC[C@@H](Cc2ccccc2)NC(=O)CC[C@H](Cc2ccccc2)NC(=O)[C@@H]2CCCN2C(=O)[C@@H]2CCCN2C(=O)[C@H](C(C)C)NC(=O)[C@H](CC(C)C)NC(=O)[C@H]([C@@H](C)CC)NC1=O`: in the series with PBMC [1], the Activity entry was “Dose-dependent effect”. The inhibition entry in the series with PBMC [2] is “Active”. In the series on PBMC [4], the outcome was Active.
In the case of `CC[C@H](C)[C@@H]1NC(=O)[C@H](CC(C)C)NC(=O)CC[C@H](Cc2ccccc2)NC(=O)[C@H](Cc2ccccc2)NC(=O)[C@@H]2CCCN2C(=O)[C@@H]2CCCN2C(=O)[C@H](C(C)C)NC(=O)[C@H](CC(C)C)NC(=O)[C@H]([C@@H](C)CC)NC1=O`, the Activity result with PBMC [1] was “Dose-dependent effect”. Further, in the series on PBMC [2], the inhibition entry is “Active”. Also, the outcome with PBMC [4] was Active.
In the case of `CC[C@H](C)[C@H](N)C(=O)N[C@H](C(=O)N[C@@H](CC(C)C)C(=O)N[C@H](C(=O)N1CCC[C@H]1C(=O)N1CCC[C@H]1C(=O)N[C@@H](CCC(=O)N[C@H](CCC(=O)N[C@@H](CC(C)C)C(=O)O)Cc1ccccc1)Cc1ccccc1)C(C)C)[C@@H](C)CC`, the result with PBMC [6] was inactive. Besides, the Activity result with PBMC [7] is listed as “Non-Toxic”. For the same molecule, the inhibition at 10 µg/mL in the series with PBMC [2] amounted to 45%.
On the same counts, the results for `CC[C@H](C)[C@H](N)C(=O)N[C@H](C(=O)N[C@@H](CC(C)C)C(=O)N[C@H](C(=O)N1CCC[C@H]1C(=O)N1CCC[C@H]1C(=O)N[C@@H](Cc1ccccc1)C(=O)N[C@@H](CCC(=O)N[C@@H](CC(C)C)C(=O)O)Cc1ccccc1)C(C)C)[C@@H](C)CC` are “inactive”, “Non-Toxic” and 45%.
On the same counts, the results for `CC[C@H](C)[C@H](N)C(=O)N[C@H](C(=O)N[C@@H](CC(C)C)C(=O)N[C@H](C(=O)N1CCC[C@H]1C(=O)N1CCC[C@H]1C(=O)N[C@H](CCC(=O)N[C@@H](CCC(=O)N[C@@H](CC(C)C)C(=O)O)Cc1ccccc1)Cc1ccccc1)C(C)C)[C@@H](C)CC` are “inactive”, “Non-Toxic” and 45%.
Consider `CC[C@H](C)[C@H](N)C(=O)N[C@H](C(=O)N[C@@H](CC(C)C)C(=O)N[C@H](C(=O)N1CCC[C@H]1C(=O)N1CCC[C@H]1C(=O)N[C@H](CCC(=O)N[C@@H](Cc1ccccc1)C(=O)N[C@@H](CC(C)C)C(=O)O)Cc1ccccc1)C(C)C)[C@@H](C)CC`, for which the outcome in the series with PBMC [6] was inactive. Moreover, in the series on PBMC [7], the Activity entry was “Non-Toxic”. Besides, the inhibition at 10 µg/mL in the series on PBMC [2] amounted to 45%.
Consider `CC[C@H](C)[C@@H]1NC(=O)[C@H](CC(C)C)NC(=O)CC[C@@H](Cc2ccccc2)NC(=O)[C@H](Cc2ccccc2)NC(=O)[C@@H]2CCCN2C(=O)[C@@H]2CCCN2C(=O)[C@H](C(C)C)NC(=O)[C@H](CC(C)C)NC(=O)[C@H]([C@@H](C)CC)NC1=O`, for which the Activity result with PBMC [5] is “Toxic”; with PBMC [1], “Dose-dependent effect”. The inhibition entry with PBMC [2] was “Active”. For the same molecule, the result with PBMC [4] was Active.
As to `CC[C@H](C)[C@@H]1NC(=O)[C@H](CC(C)C)NC(=O)[C@H](Cc2ccccc2)NC(=O)[C@H](Cc2ccccc2)NC(=O)[C@@H]2CCCN2C(=O)[C@@H]2CCCN2C(=O)[C@H](C(C)C)NC(=O)[C@H](CC(C)C)NC(=O)[C@H]([C@@H](C)CC)NC1=O` (cyclo(FFLIILVPP)), the outcome in the series on HT-29 and with A-431 was inactive.
